Data from ChEMBL document CHEMBL4190344, “Synthesis of substituted phenanthrene-9-benzimidazole conjugates: Cytotoxicity evaluation and apoptosis inducing studies” (Eur J Med Chem, 2017).
The source made the active and inactive calls. No cut-off for these calls is given here.

Columns and labels:
[1] = system: PC-3; assay: Cell cycle arrest in human PC3 cells assessed as accumulation at subG1 phase at 2.10 uM incubated for 24 hrs by propidium iodide staining based flow cytometry (reference value: 1.71%); type: functional
[2] = system: PC-3; assay: Induction of reactive oxygen species in human PC3 cells at 2.5 to 10 uM pre-incubated with NAC before compound addition for 6 hrs by DCFDA dye based spectrofluorometry; type: functional, cell-based
Procedure, shortened: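 PC-3 cells (1 × 10^6 cells/mL) adhered overnight, then were treated at 2.5, 5.0 or 10.0 µM. Medium was replaced with DCFDA 10 µM for 30 min in the dark, and fluorescence read by spectrofluorometer at ex 488/em 525 nm. N-acetyl cysteine pretreatment before compound and H2O2 were used as comparisons.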

[3] = system: PC-3; assay: Induction of apoptosis in human PC3 cells assessed as viable cells level at 2.5 uM incubated for 24 hrs by annexin V-FITC/propidium iodide dual staining based flow cytometry (reference value: 76.73%); type: functional
Procedure, shortened: (§1)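 PC-3 cells were grown 24 h, then treated 24 h at 2.5, 5.0 or 10 µM. Cells were trypsinised, washed twice in ice-cold PBS and stained in binding buffer with Annexin V-FITC followed by propidium iodide at room temperature in the dark. 10,000 cells per sample were run on a flow cytometer, with quadrants scored as live, early apoptotic, late apoptotic or necrotic.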

[4] = system: PC-3; assay: Cell cycle arrest in human PC3 cells assessed as accumulation at G2/M phase at 5 uM incubated for 24 hrs by propidium iodide staining based flow cytometry (reference value: 25.96%); type: functional
[5] = system: Calf thymus DNA; assay: Binding affinity to calf thymus DNA assessed as increase in relative viscosity of DNA-compound complex at 5 uM by viscometry; type: nucleic-acid assay; details: Bos taurus
Procedure, shortened: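 Viscosity titration of test compound (5 µM) into CT-DNA (50 µM) in 100 mM Tris-HCl pH 7.0. Rolling-ball viscometer, ball fall time read at angles of 20° to 70°, Peltier-held temperature, viscosity calculated at 25 °C.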

[6] = system: PC-3; assay: Cytotoxicity in human PC3 cells assessed as reduction in cell viability at 2.5 to 10 uM incubated for 48 hrs by phase contrast microscopy; type: functional, cell-based
Procedure, shortened: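 PC-3 cells at 1 × 10^5 cells/mL adhered overnight, then received compound at 2.5, 5.0 or 10.0 µM. After 48 h, morphology (viable cell number, nuclear shrinkage, detachment) was imaged by phase contrast microscopy.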

[7] = system: PC-3; assay: Cell cycle arrest in human PC3 cells assessed as accumulation at S phase at 5 uM incubated for 24 hrs by propidium iodide staining based flow cytometry (reference value: 13.92%); type: functional
[8] = system: PC-3; assay: Cell cycle arrest in human PC3 cells assessed as accumulation at subG1 phase at 2.5 uM incubated for 24 hrs by propidium iodide staining based flow cytometry (reference value: 1.71%); type: functional
[9] = system: PC-3; assay: Induction of apoptosis in human PC3 cells assessed as induction of horse-shoe shaped nuclei formation at 2.5 to 10 uM incubated for 48 hrs by DAPI staining based fluorescence microscopy; type: functional, cell-based
Procedure, shortened: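 Compound-treated PC-3 cells were PBS-washed, permeabilised with 0.1% Tween 20 for 10 min and stained with 1 µM DAPI. Nuclear morphology was viewed by fluorescence microscopy at ex 359/em 461 nm, 200×.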

[10] = system: PC-3; assay: Induction of mitochondrial membrane potential loss in human PC3 cells assessed as JC1 monomer level at 10 uM incubated for 24 hrs by JC1 staining based flow cytometry (reference value: 22.8%); type: functional
[11] = system: BT-549; assay: Cytotoxicity in human BT549 cells incubated for 48 hrs by MTT assay; type: functional, cell-based; details: BT-549, 48 h
Procedure, shortened: (§2)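 Cells (1 × 10^4/well) were seeded in medium with 10% FBS and left 24 h at 37 °C. Compound diluted in medium was then added, alongside a vehicle control, for 48 h. MTT (5 mg/mL stock) was added for 4 h, formazan dissolved in DMSO and absorbance read at 570 nm. IC50 taken as the concentration giving 50% inhibition.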

[12] = system: MDA-MB-453; assay: Cytotoxicity in human MDA-MB-453 cells incubated for 48 hrs by MTT assay; type: functional, cell-based; details: MDA-MB-453, 48 h; procedure, shortened: as §2
[13] = system: PC-3; assay: Induction of mitochondrial membrane potential loss in human PC3 cells incubated for 24 hrs by JC1 staining based flow cytometry (reference value: 76.94%); type: functional, cell-based
[14] = system: PC-3; assay: Induction of apoptosis in human PC3 cells assessed as viable cells level at 10 uM incubated for 24 hrs by annexin V-FITC/propidium iodide dual staining based flow cytometry (reference value: 76.73%); type: functional; procedure, shortened: as §1
[15] = system: PC-3; assay: Cell cycle arrest in human PC3 cells assessed as accumulation at G0/G1 phase at 2.10 uM incubated for 24 hrs by propidium iodide staining based flow cytometry (reference value: 106.67%); type: functional
[16] = system: PC-3; assay: Induction of apoptosis in human PC3 cells assessed as necrotic cells level at 10 uM incubated for 24 hrs by annexin V-FITC/propidium iodide dual staining based flow cytometry (reference value: 0.59%); type: functional; procedure, shortened: as §1
[17] = system: PC-3; assay: Cell cycle arrest in human PC3 cells assessed as accumulation at subG1 phase at 5 uM incubated for 24 hrs by propidium iodide staining based flow cytometry (reference value: 1.71%); type: functional
[18] = system: PC-3; assay: Induction of apoptosis in human PC3 cells assessed as late apoptotic cells level at 10 uM incubated for 24 hrs by annexin V-FITC/propidium iodide dual staining based flow cytometry (reference value: 10.92%); type: functional; procedure, shortened: as §1
[19] = system: PC-3; assay: Induction of apoptosis in human PC3 cells incubated for 24 hrs by annexin V-FITC/propidium iodide dual staining based flow cytometry; type: functional, cell-based; procedure, shortened: as §1
[20] = system: PC-3; assay: Induction of apoptosis in human PC3 cells assessed as late apoptotic cells level at 2.5 uM incubated for 24 hrs by annexin V-FITC/propidium iodide dual staining based flow cytometry (reference value: 10.92%); type: functional; procedure, shortened: as §1
[21] = system: PC-3; assay: Induction of mitochondrial membrane potential loss in human PC3 cells assessed as JC1 aggregate level at 5 uM incubated for 24 hrs by JC1 staining based flow cytometry (reference value: 76.94%); type: functional
[22] = system: PC-3; assay: Induction of apoptosis in human PC3 cells assessed as necrotic cells level at 2.5 uM incubated for 24 hrs by annexin V-FITC/propidium iodide dual staining based flow cytometry (reference value: 0.59%); type: functional; procedure, shortened: as §1
[23] = system: PC-3; assay: Induction of apoptosis in human PC3 cells assessed as viable cells level at 5 uM incubated for 24 hrs by annexin V-FITC/propidium iodide dual staining based flow cytometry (reference value: 76.73%); type: functional; procedure, shortened: as §1

With `COc1ccc2cc(-c3nc4ccc(F)cc4[nH]3)c3cc(OC)c(OC)cc3c2c1` the Activity [1] was 5.01%, the Activity [2] was “inactive” and the Activity [3] was 38.69%. For the same compound, the Activity [4] was 29.78%, the Activity [5] was “Active” and the Activity [6] was “Active”. For the same compound, the Activity [7] was 14.21%, the Activity [8] was 3.08% and the Activity [9] was “Active”. The Activity [10] was 95.64%, the IC50 [11] was 13.2 µM and the IC50 [12] was 6.61 µM. For the same compound, the Activity [13] was “Dose-dependent effect”, the Activity [14] was 27.68% and the Activity [15] was 38.61%. It also gave an Activity [16] of 0.36%, an Activity [17] of 5.01% and an Activity [18] of 49.02%. The Activity [19] was “Dose-dependent effect”, the Activity [20] was 24.89% and the Activity [21] was 32.38%. It also gave an Activity [22] of 0.21% and an Activity [23] of 32.12%.
